# From PubChem BioAssay
# Most compounds without a hit are left out; they make up all but 2.9% or so of the library.
# M1 ag parental: counter-screen for M1 agonists: effect in parental CHO-K1 cells; Fluo-8 calcium fluorescence; scaled to maximal ATP response, vehicle zero; activation, % at 3 µM; 0.48% of 360,000 active; AID 602248, 2012; in the data active = activation above about 15%;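 note: untransfected CHO-K1 host cells lacking M1 receptor as counterscreen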
# CHO-K1 Ca antag: counter-screen for M1 antagonists: effect in parental CHO-K1 cells; 0.6% of 360,000 active; ATP-induced calcium, Fluo-8 fluorescence; AID 602250; inhibition, % at 3 µM;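 active = inhibition above a per-plate cutoff, the plate's mean sample inhibition plus 3 SD, cut at about 24% in these data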;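 note: 0% = DMSO plus EC80 ATP and 100% = DMSO alone without ATP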
# OX1R antag-1: antagonists of human orexin 1 receptor (OX1R) | 1.8% of 330,000 active | AID 485270, 2010 | inhibition, % at 6.6 µM | Orexin/Hypocretin receptor type 1 (Homo sapiens), O43613 | OX1R-expressing cells, FRET antagonist read-out; in the data active = inhibition mostly above about 38%, no sharp cut-off; inactive = mostly below about 40%;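 note: 0% = agonist challenge alone and 100% = reference antagonist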
# Target sequence (O43613 whole entry, looked up): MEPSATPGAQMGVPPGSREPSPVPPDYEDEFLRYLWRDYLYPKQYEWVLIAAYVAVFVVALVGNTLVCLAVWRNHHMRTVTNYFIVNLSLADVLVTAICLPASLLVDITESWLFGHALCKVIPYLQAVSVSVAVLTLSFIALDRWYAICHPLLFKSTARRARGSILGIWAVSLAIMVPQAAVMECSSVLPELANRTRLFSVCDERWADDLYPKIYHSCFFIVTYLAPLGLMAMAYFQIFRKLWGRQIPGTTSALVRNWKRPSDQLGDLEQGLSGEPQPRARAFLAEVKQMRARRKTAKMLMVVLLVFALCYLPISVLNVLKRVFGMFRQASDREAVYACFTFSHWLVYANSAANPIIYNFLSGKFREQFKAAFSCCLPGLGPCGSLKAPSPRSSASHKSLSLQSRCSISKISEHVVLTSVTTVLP
# M1 PAM parental: nonselective calcium activators in parental CHO-K1 cells, primary screen, counter-screen for M1 PAM project, cell-based, Fluo-8 calcium fluorescence, full deck, 1536-well. 0.02% of 360,000 active. activation, % at 3 µM. ATP EC20; 0% at ATP EC20, 100% at ATP max;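 active = activation above the run cutoff, the mean activation of all test compounds plus 3 SD, cut at about 40% in these data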;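 note: peak over basal fluorescence ratio in a 140 s read after ATP addition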
# CHO parental Ca: ATP-evoked calcium signal inhibitors, parental CHO, primary screen, counter-screen for OX1R antagonist project, cell-based, fluorescence, Fluo-8 calcium dye; parental CHO-K1, ATP-induced calcium, Fluo-8 fluorescence; AID 463079, 2010; inhibition, % at 5.6 µM; 0.63% of 330,000 active;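 active = inhibition above that plate's mean sample inhibition plus 3 SD, cut at about 26% in these data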;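 note: 0% = ATP-challenged DMSO wells and 100% = DMSO wells without ATP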
#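 Test system: untransfected parental CHO cell line; also added: ATP stimulus; dosing: 5.6 µM, single dose; signal: calcium-sensitive Fluo-8 fluorescence; measure: percent inhibition of ATP-evoked calcium rise, normalized to controls; benchmarks: low control ATP plus DMSO, high control DMSO only; replication: one well per compound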
# OX1R antag-2: OX1R (HCRTR1) antagonists, primary screen, fluorescence, CHO/OX1R cells, Fluo-8 calcium, orexin A | Orexin/Hypocretin receptor type 1 (Homo sapiens), O43613 | Fluo-8 calcium fluorescence | inhibition, % at 5 µM | 0.43% of 330,000 active | AID 434989, 2010;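 active = inhibition above its plate's threshold, mean inhibition of all tested compounds on the plate plus 3 SD, cut at about 37% in these data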;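 note: 0% = orexin A challenge wells and 100% = SB-334867-A antagonist wells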
# OX1R HTRF conf: OX1R (HCRTR1) antagonists, confirmation, cell-based, HTRF; shares compounds with OX1R antag-1; OX1R-expressing cells, HTRF antagonist assay; inhibition, % at 6.6 µM; 49% of 1,800 active; in the data active = inhibition above about 55%;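 note: CHO cells expressing OX1R stimulated with orexin A at about EC80; 0% = agonist challenge alone and 100% = reference antagonist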
# CHO-K1 HTRF: signal inhibition in parental CHO-K1 cells, counter-screen for OX1R antagonist project, cell-based, HTRF; shares compounds with OX1R antag-1; AID 493232, 2011; inhibition, % at 6.6 µM; 48% of 1,800 active; HTRF counterscreen; in the data active = inhibition above about 17%;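 note: 0% = agonist challenge with vehicle and 100% = vehicle alone without agonist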
# Active calls of the source: *; nt = no result shown.
SMILES,M1 ag parental,CHO-K1 Ca antag,OX1R antag-1,M1 PAM parental,CHO parental Ca,OX1R antag-2,OX1R HTRF conf,CHO-K1 HTRF
COc1cc(NC(=O)c2ccccc2F)ccc1NC(=O)c1cc2ccccc2o1,0,1,nt,6,nt,nt,nt,nt
COc1ccc(CNC(=O)c2cc3ccccc3oc2=O)cc1,1,-3,8,4,-20,-22,nt,nt
O=[N+]([O-])c1cccc(COc2ncnc3cc([N+](=O)[O-])ccc23)c1,0,0,91*,-12,-4,-20,46,48*
COc1ccccc1NC(=O)CS(=O)(=O)c1cccc2nsnc12,0,-7,100*,11,-2,-24,36,37*
COc1cc(S(=O)(=O)n2cnc3ccccc32)ccc1Br,1,-8,-8,3,-6,-8,nt,nt
Cc1cc(C)cc(NC(=O)COC(=O)COc2ccc(N(C)S(=O)(=O)c3cccs3)cc2)c1,1,-8,15,20,18,13,nt,nt
CCCCC(=O)Nc1ccc(C(=O)Nc2cccnc2)cc1,1,11,11,-2,-3,-22,nt,nt
COc1ccccc1CNS(=O)(=O)CCNCc1ccco1,0,-5,nt,18,nt,nt,nt,nt
CC1=C[C@H](C)[C@H](c2c(F)cccc2Cl)CC1=O,0,-8,7,-5,-9,-7,nt,nt
Cc1cccc(C(=O)OCC(=O)NCC2COc3ccccc3O2)c1 (stereo not drawn),0,-21,-1,20,-13,-17,nt,nt
COc1ccc2cc3cc(C(=O)NCCCN4CCOCC4)oc3nc2c1,0,1,135*,9,-3,-13,56*,35*
CCOC(=O)C(=CNc1ccc(N2CCCCC2)c(S(=O)(=O)Nc2ccccc2OC)c1)C(=O)OCC,0,7,nt,-11,nt,nt,nt,nt
CC(=O)N1CCN(c2ccc(C(N)=O)cc2[N+](=O)[O-])CC1,1,-15,81*,3,-2,8,27,30*
CCCn1cnc2cc(NC(=O)c3ccco3)ccc21,0,12,94*,-22,-9,-17,23,-3
COc1ccc(NS(=O)(=O)c2cccc(C(=O)NCc3ccccc3CN3CCOCC3)c2)cc1,8,-17,nt,10,nt,nt,nt,nt
CC(=O)N1CCC(=NNc2ccc(S(N)(=O)=O)cc2[N+](=O)[O-])CC1,0,-9,51,15,2,2,nt,nt
COc1ccccc1NC1=C(N2CCCCC2)C(=O)c2ccccc2C1=O,0,1,79*,5,-19,7,27,31*
CCCc1nnc(NC(=O)CCC(=O)NCc2ccc(OC)cc2)s1,1,-15,21,17,-5,-9,nt,nt
Cn1c(SCC(=O)N/N=C/c2ccc([N+](=O)[O-])s2)nnc1-c1ccccc1,1,-7,87*,12,-15,-6,37,52*
Cc1nc2c(-c3ccccc3)c(C)nn2c(SCC(N)=O)c1Cc1ccccc1,1,-11,7,19,-25,-13,nt,nt
O=C(COC(=O)c1ccc([N+](=O)[O-])s1)NCc1ccccc1,1,-18,124*,20,-5,-22,28,18*
COCCCN(C(=O)Cc1ccc(S(=O)(=O)N2CCOCC2)s1)c1c(N)n(Cc2ccccc2)c(=O)[nH]c1=O,0,-2,nt,-4,nt,nt,nt,nt
CCOC(=O)C1CCCN(CCC(=O)Nc2ccc(Br)c(C)c2)C1 (stereo not drawn),1,-4,nt,12,nt,nt,nt,nt
O=[N+]([O-])c1ccc(-n2cccn2)c(-c2nn[nH]n2)c1,1,-10,108*,11,-14,-13,37,54*
CCOC(=O)N1CCN(C2=C(NS(=O)(=O)c3ccc(NC(C)=O)cc3)C(=O)c3ccccc3C2=O)CC1,2,-3,83*,0,-11,-5,59*,83*
SMILES,M1 ag parental,CHO-K1 Ca antag,OX1R antag-1,M1 PAM parental,CHO parental Ca,OX1R antag-2,OX1R HTRF conf,CHO-K1 HTRF
Cc1csc(NC(=O)CSCC(=O)O)c1-c1nc2ccccc2s1,0,-9,83*,24,-8,23,88*,15
Cc1ccc(NC(=O)CSc2ccc(C(N)=O)cc2[N+](=O)[O-])cc1,0,10,21,2,-3,-23,nt,nt
O=[N+]([O-])c1ccc(-n2cnc3ccccc32)c([N+](=O)[O-])c1,0,9,107*,6,-6,-13,39,45*
O=C1c2cccc3cccc(c23)C(=O)N1c1ccccn1,0,15,99*,-13,-12,-12,61*,60*
Cc1ccc(CS(=O)(=O)CC(C)(O)c2ccc(Cl)cc2)cc1 (stereo not drawn),-1,-11,-4,13,-11,-14,nt,nt
C=C(C)COc1ccc(-c2[nH]ncc2-c2ccccc2)c(O)c1,1,-6,1,18,-3,13,nt,nt
COc1ccc(NC(=O)/C=C/c2c(Cl)nc3ccccn23)cc1,1,1,111*,15,-28,18,96*,17*
CC1=C(C(=O)N(C)C)CC(CC(=O)NCCN2CCOCC2)C(=O)N1CCCN1CCCC1=O (stereo not drawn),0,17,nt,-6,nt,nt,nt,nt
Cc1ccc(C(=O)c2c(C)oc3c2C(=O)C(=O)c2ccccc2-3)cc1,2,-9,135*,5,-31,-7,70*,27*
CN(NC(=O)c1ccccc1F)c1ncccc1[N+](=O)[O-],1,-7,8,4,3,-12,nt,nt
O=C1c2ccc(Oc3ccc4c(c3)C(=O)N(CCCO)C4=O)cc2C(=O)N1CCCO,2,-5,136*,16,-20,-5,45,25*
O=C1NC2(Nc3ccccc31)C(=O)Nc1ccccc12 (stereo not drawn),2,-4,80*,20,-25,-8,22,6
COc1ccccc1OCCNc1ccc(S(=O)(=O)N2CCCC2)cn1,2,-2,nt,16,nt,nt,nt,nt
CCn1c(=O)cc(OCC(=O)Nc2ccc(OC)c(OC)c2)c2ccccc21,1,-11,82*,16,-6,-11,21,4
Cc1cc(C(=O)CN2CCN(CC(=O)Nc3ccc(F)cc3)CC2)c(C)n1C1CC1,0,-15,-8,17,-19,-14,nt,nt
COc1ccccc1N(CC(=O)NCc1ccccc1)C(=O)CCC(=O)Nc1nccs1,1,-12,18,13,-10,-28,nt,nt
Cc1cccc(-n2c(C)nc3cc(C(=O)N4CCOCC4)ccc32)c1,1,-5,5,8,0,-6,nt,nt
